Screening results as filed in PubChem BioAssay.
A selection: hits, their analogues and other compounds. The true share with any hit is near 4.6%.
STAT1 activator = STAT1 signaling activation; activation (% of control), % at 5.5 µM; NIH 3T3 STAT1-luciferase reporter, IFN-gamma, luminescence; 100% = IFN-gamma alone, no compound; 200,000 compounds, 2.6% hits;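 active = activation above the screen-wide mean activation plus 3 SD, cut at about 130% in these data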
APP 5'UTR act = activates APP 5'UTR luciferase reporter. SH-SY5Y APP 5'UTR luciferase reporter, luminescence; zero percent = DMSO vehicle wells. activation, % at 2 µM. 190,000 compounds, 1% hits;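 active = activation above a set limit, based on mean plus 3 SD of controls, cut at about 140% in these data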
NF-kB expr up = raises NF-kB expression in human neuronal cells. NF-kB reporter expression; stronger effect = higher value. fold change at 12.5 µM. 190,000 compounds, 1.6% hits; in the data active = fold change above about 3.3
Wee1 degr inh = inhibitors of human Wee1 degradation | 220,000 compounds, 1.2% hits | reporter increase, % at 5 µM | P30291 | HeLa Luc-Wee1K328M stability, luciferase luminescence; 100% = proteasome inhibitor MG132 effect | AID 1321;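 active = activation above the mean of all tested compounds plus 3 SD, set per screening run, cut at about 8.8% in these data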;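 note: cells exposed to compound for 20 h before luminescence read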
Target sequence (P30291 whole entry K328M): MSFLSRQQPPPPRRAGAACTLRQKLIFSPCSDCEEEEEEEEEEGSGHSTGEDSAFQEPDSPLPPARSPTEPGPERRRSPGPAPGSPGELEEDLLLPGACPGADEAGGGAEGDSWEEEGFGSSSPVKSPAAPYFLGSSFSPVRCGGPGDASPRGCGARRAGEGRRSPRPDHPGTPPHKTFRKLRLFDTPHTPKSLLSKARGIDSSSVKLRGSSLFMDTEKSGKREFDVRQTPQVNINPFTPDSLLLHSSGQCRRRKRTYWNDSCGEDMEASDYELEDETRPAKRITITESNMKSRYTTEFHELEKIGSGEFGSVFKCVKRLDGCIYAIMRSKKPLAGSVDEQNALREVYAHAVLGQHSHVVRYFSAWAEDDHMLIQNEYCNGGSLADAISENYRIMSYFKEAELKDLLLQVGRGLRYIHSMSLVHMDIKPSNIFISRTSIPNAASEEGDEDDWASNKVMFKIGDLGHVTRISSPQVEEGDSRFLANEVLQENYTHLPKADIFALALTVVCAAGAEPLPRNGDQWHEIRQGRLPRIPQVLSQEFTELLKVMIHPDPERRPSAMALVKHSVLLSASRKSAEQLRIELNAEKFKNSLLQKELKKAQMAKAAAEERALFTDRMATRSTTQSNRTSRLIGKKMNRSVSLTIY
p97 inhibitor = human p97 ATPase inhibition; P55072; recombinant p97 ATPase, Kinase-Glo ATP luminescence, 3 h; inhibition, % at 8 µM; 220,000 compounds, 0.42% hits; AID 1481; in the data active = inhibition above about 15%
Mdm2 ligase inh = Mdm2 E3 ligase (human) inhibition. Q00987. cell-based MDM2 ubiquitination luciferase reporter, 2 h; 0 = plate control, 100 = twice control, blank-subtracted. signal enhancement, % at 5 µM. 210,000 compounds, 0.11% hits;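 active = signal enhancement of 30% or more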;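 note: luminescence tracks abundance of the self-degrading MDM2-luciferase fusion protein; higher signal means inhibition of MDM2 E3 ligase activity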
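Test system: stable mammalian line carrying autodegrading MDM2–luciferase fusion reporter; quantity: 2000 cells in each well; times: 4 h cell settling then 2 h compound exposure, 37 °C; detection: luminescence with SteadyLite reagent, 15 min at room temperature; evaluation: percent signal gain over controls, blank-subtracted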
Large screens that a line does not name were inactive.

CC1(C)C(c2ccccc2)=NC(c2ccccc2)N1O (centres undefined)	none
CC(C)CN1CN(Cc2ccccc2)CNC1=S	none
Cc1ccccc1C(=O)Nc1nnc(CC(=O)N/N=C/c2ccncc2)s1	none (no result: STAT1 activator, APP 5'UTR act, NF-kB expr up)
CCc1nc(Sc2nnnn2-c2ccccc2)c2c3c(sc2n1)CCCC3	NF-kB expr up 7.95
CCS(=O)(=O)n1nc(-c2ccccc2)cc1N	none
Cc1cc(NC(=O)c2coc(=O)c(Br)c2)ccc1C(C)C	none (no result: STAT1 activator, APP 5'UTR act, NF-kB expr up)
N=C1C(c2nc3ccccc3[nH]2)=C(O)CN1c1ccc(F)cc1	Wee1 degr inh 9.7
COc1cc(-c2nc3ccc(N4CCN(C)CC4)cc3[nH]2)cc(OC)c1OC	none
O=C1CN(c2ccc(Cl)cc2)C2(CCCCC2)S1	none
CCOC(=O)C1CCN(S(=O)(=O)c2ccc(C(C)=O)cc2)CC1	none
Cc1ccc(NC(=O)CN2C(=O)N/C(=C/c3cc(C)n(-c4ccc(C(=O)O)cc4)c3C)C2=O)cc1	none
Cn1cccc1C(=O)OCc1csc(-c2ccccc2)n1	STAT1 activator 134.0, APP 5'UTR act 149.6, NF-kB expr up 5.75
CC(=O)N=c1c(C#N)cc2c(=O)n3cccc(C)c3nc2n1Cc1ccco1	Wee1 degr inh 9.1 (no result: STAT1 activator, APP 5'UTR act, NF-kB expr up)
N#C/C(=C(/O)COC(=O)CSc1ccc2ccccc2c1)c1nc2ccccc2[nH]1	NF-kB expr up 3.5
N#C/C(=C(/O)COC(=O)c1ccc(O)cc1)c1nc2ccccc2[nH]1	Wee1 degr inh 8.9 (no result: STAT1 activator, APP 5'UTR act, NF-kB expr up)
Cc1ccc(S(=O)(=O)N(Cc2cc3cccc(C)c3[nH]c2=O)c2ccccc2)cc1	Wee1 degr inh 9.1 (no result: Mdm2 ligase inh)
COc1ccc(OCC(=O)Nc2cccc(-c3nc4ccccc4o3)c2)cc1	STAT1 activator 148
O=C1NC(=O)/C(=C/c2ccc(O)cc2)S1	STAT1 activator 130.2
COc1ccc(N2Cc3ccccc3C2=NC(=O)c2cncc(Br)c2)cc1	none
CCOc1ccc(C(=O)N/N=C/c2ccc(-c3ccc(S(=O)(=O)Nc4ncccn4)cc3)o2)cc1	none
Cc1ccc(C(=O)Cn2nnc3ccccc32)cc1	NF-kB expr up 3.3
COc1cc(/C=C(\C#N)c2nnc(N3CCOCC3)n2-c2ccccc2)ccc1O	none
O=c1[nH]c2ccccc2c2ccccc12	none
O=C(O)CCCCNS(=O)(=O)/C=C/c1ccccc1	none
Cc1ccc(C(=O)NCC#N)cc1	none
C=CCn1c(SC(C)C#N)nc2sc(CC)cc2c1=O (centres undefined)	Wee1 degr inh 11
COc1ccc(CC(=O)Nc2cccc(C(=O)Nc3cccc(C)c3)c2)cc1	none
O=C(C(=O)N1CCN(c2ccccc2)CC1)c1c[nH]c2ccccc12	Wee1 degr inh 10.8
Cc1ccc2[nH]c(=O)c(CN(Cc3ccco3)C(=O)CN3CCCC(C)C3)cc2c1 (centres undefined)	none
CSC1=C(C#N)C(=O)NC(c2ccccc2O)S1 (centres undefined)	none (no result: STAT1 activator, APP 5'UTR act, NF-kB expr up)
Nc1ccc2c(c1)C/C(=C/c1ccco1)C2=O	STAT1 activator 210, APP 5'UTR act 189, p97 inhibitor 15
O=c1cc(NCCc2ccccc2)c2ccccc2o1	Wee1 degr inh 9.0
CC1(C)N=C(N)N=C(N)N1c1ccccc1	NF-kB expr up 3.8
O=C(N/N=C/c1c[nH]c2ccccc12)c1cc(-c2ccc3ccccc3c2)n[nH]1	STAT1 activator 140.3
c1ccc(-c2ccc(SCc3cccnc3)nn2)nc1	none
CCCCN1CCc2c([nH]c3ccc(C)cc23)C1=O	STAT1 activator 150.6
O=C(Nc1ccc(N2CCCCC2)cc1)c1cncc(Br)c1	STAT1 activator 133.7, NF-kB expr up 4.05
Cn1nnnc1SCC1=C(C(=O)O)N2C(=O)C(NC(=O)C3CC3c3ccccc3)C2SC1 (centres undefined)	Wee1 degr inh 11
Cc1ccc(NC(=O)N/C=C/c2ccccc2)cc1	STAT1 activator 146.0
O=C(COc1ccccc1F)N/N=C1\CCCc2ccccc21	STAT1 activator 139, Wee1 degr inh 11
COc1ccc2c(c1)C=C(C(=O)OCc1cccnc1)CO2	none
Cc1ncoc1C(=O)Nc1nccs1	none
